What was measured:
[1] = Inhibition of HCV genotype 1b NS5B replicase expressed in Escherichia coli BL21(DE3) using polyA/biotinylated oligo(dT12) as template/primer in presence of [3H]UTP after 60 mins by SPA assay; design: species or system Hepatitis C virus subtype 1b
Hepatitis C virus [2] = test: Antiviral activity against HCV genotype 1b infected in human HuH7 cells after 3 days by luciferase reporter assay; type: functional, cell-based, Hepacivirus hominis; conditions: Hepatitis C virus, genotype 1b, Huh-7, 72 h; read-out: EC50
[3] = Ratio of IC50 for HCV genotype 1b […] replicase to EC50 for HCV genotype 1b infected in human HuH7 cells; design: species or system Hepatitis C virus subtype 1b
[4] = Cytotoxicity against human HuH7 cells after 3 days by CellTiter-Blue assay; type: cell-based, Huh-7
[5] = Inhibition of HCV genotype 1b NS5B replicase C316N mutant infected in human HuH7 cells assessed as reduction of viral replication after 3 days by luciferase reporter assay; type: cell-based, Hepatitis C virus subtype 1b; conditions: Hepatitis C virus, Huh-7, 72 h
Hepatitis C virus [6] = test: Antiviral activity against HCV genotype 1a infected in human HuH7 cells after 3 days by luciferase reporter assay; type: functional, cell-based, Hepacivirus hominis, subtype 1a; conditions: Hepatitis C virus, subtype 1a, Huh-7, 72 h; read-out: EC50
[7] = Half life in human liver microsomes; type: ADME, microsome
[8] = Half life in rat liver microsomes; type: ADME, microsome
[9] = Membrane permeability at pH 7.4 by PAMPA; type: physicochemical; conditions: read-out: permeability
[10] = Drug uptake in Sprague-Dawley rat liver at 6 mg/kg, po via gavage after 6 hrs by LC-MS/MS analysis; type: ADME, organism-based; conditions: read-out: Drug uptake
How it was run: (§1)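 Fasted rats were dosed orally in 90:10 PEG-400/ethanol; 6 h livers came from satellite animals. In the screening variant, n = 2 and plasma was taken to 6 h with livers at the terminal point. Livers were rinsed, blotted, weighed and homogenized in 2 volumes of 80% acetonitrile in HBSS per gram, then centrifuged. Supernatant and plasma were analysed by LC/MS/MS.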

Cytochrome P450 2C8 = molecular target: T1, Cytochrome P450 2C8 (Homo sapiens, UniProt P10632); test: Inhibition of microsomal CYP2C8 (unknown origin); type: ADME
T1 sequence (P10632 whole entry): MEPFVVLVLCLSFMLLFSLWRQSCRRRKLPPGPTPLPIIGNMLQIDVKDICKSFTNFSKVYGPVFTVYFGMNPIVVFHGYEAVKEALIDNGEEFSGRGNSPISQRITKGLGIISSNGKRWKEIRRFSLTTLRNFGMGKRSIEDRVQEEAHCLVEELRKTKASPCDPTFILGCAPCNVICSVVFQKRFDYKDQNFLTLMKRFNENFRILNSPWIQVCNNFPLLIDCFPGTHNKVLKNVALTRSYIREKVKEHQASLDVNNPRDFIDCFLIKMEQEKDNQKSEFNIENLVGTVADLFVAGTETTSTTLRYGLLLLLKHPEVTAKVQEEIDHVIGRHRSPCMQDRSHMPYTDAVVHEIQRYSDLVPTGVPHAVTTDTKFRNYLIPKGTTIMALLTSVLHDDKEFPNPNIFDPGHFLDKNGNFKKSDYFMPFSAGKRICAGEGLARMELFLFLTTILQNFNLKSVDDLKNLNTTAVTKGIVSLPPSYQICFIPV

Cytochrome P450 3A4 = Cytochrome P450 3A4 (Homo sapiens, UniProt P08684); test: Inhibition of microsomal CYP3A4 (unknown origin); type: ADME
[11] = Half life in dog liver microsomes; type: ADME, Canis lupus familiaris, microsome
[12] = Half life in monkey liver microsomes; type: ADME, Macaca mulatta, microsome; conditions: rhesus monkey
[13] = molecular target: Voltage-gated inwardly rectifying potassium channel KCNH2 (Homo sapiens, UniProt Q12809); test: Inhibition of human ERG by thallium flux assay
[14] = molecular target: T2, Nuclear receptor subfamily 1 group I member 2 (Homo sapiens, UniProt O75469); test: Transactivation of PXR (unknown origin); type: ADME
T2 sequence (O75469 whole entry): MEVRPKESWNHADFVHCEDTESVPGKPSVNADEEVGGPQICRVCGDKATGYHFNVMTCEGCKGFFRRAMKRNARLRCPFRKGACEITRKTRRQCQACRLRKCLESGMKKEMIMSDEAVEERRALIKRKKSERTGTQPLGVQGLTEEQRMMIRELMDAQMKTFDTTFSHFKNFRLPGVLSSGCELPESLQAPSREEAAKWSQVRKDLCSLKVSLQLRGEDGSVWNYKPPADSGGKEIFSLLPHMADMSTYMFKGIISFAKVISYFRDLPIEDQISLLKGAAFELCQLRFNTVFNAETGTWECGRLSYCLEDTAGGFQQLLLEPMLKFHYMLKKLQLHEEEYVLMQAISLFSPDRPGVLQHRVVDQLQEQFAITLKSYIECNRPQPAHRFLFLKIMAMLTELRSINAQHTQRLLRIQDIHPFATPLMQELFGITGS

[15] = Lipophilicity, log D of the compound at pH 6.5 by shake flask method; type: physicochemical; conditions: buffer
hERG = hERG (Homo sapiens, UniProt Q12809); test: Inhibition of human ERG at 10 uM by patch clamp assay
Rattus norvegicus [16] = test: Half life in Sprague-Dawley rat at 2 mg/kg,iv by LC/MS/MS analysis; type: ADME, organism-based; conditions: in vivo
How it was run: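 A 10 min constant-rate jugular vein infusion was given in 90:10 PEG-400/ethanol (v/v), n = 3 rats. Plasma was sampled predose and at 10, 15, 30, 45, 60 min and 2, 4, 6, 8, 24 h, then assayed by LC/MS/MS. Clearance and apparent terminal t1/2 were estimated by noncompartmental analysis.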

Rattus norvegicus [17] = test: Volume of distribution at steady state in Sprague-Dawley rat at 2 mg/kg, iv by LC/MS/MS analysis; type: ADME, organism-based; conditions: in vivo
How it was run: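 Rats received a 2 mg/kg IV dose in 90:10 PEG-400/ethanol as a 10 min constant-rate jugular infusion. Blood collected predose and at 10, 15, 30, 45, 60 min and 2, 4, 6, 8, 24 h; n = 3. Plasma analyzed by LC/MS/MS. Vss derived by noncompartmental analysis of IV data.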

[18] = Cmax in Sprague-Dawley rat at 6 mg/kg, po administered via gavage by LC/MS/MS analysis; type: ADME, organism-based; design: dose 6 mg/kg, route oral; conditions: in vivo
How it was run: (§2)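 Rats were fasted overnight with free access to water, then dosed by gastric gavage with an […] solution in 90:10 PEG-400/ethanol (v/v), n = 3 per group. EDTA plasma was sampled predose and at 15, 30, 45, 60 min and 2, 4, 6, 8, 24 h, then assayed by LC/MS/MS. Parameters come from noncompartmental analysis: Cmax observed directly, AUC by linear/log trapezoidal summation, F as dose-normalized PO/IV AUC ratio.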

[19] = Tmax in Sprague-Dawley rat at 6 mg/kg, po administered via gavage by LC/MS/MS analysis; type: ADME, organism-based; conditions: in vivo
How it was run: (§3)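 Rats fasted overnight, then dosed by gavage at 6 mg/kg in 90:10 PEG-400/ethanol (v/v). Plasma sampled serially from cannula into EDTA tubes predose and at 15, 30, 45, 60 min and 2, 4, 6, 8, 24 h; n = 3. Livers removed at 6 h (satellite animals) and 24 h, homogenized in 80% acetonitrile/HBSS, assayed by LC/MS/MS. Tmax taken directly from observed data.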

[20] = AUC in Sprague-Dawley rat at 6 mg/kg, po administered via gavage by LC/MS/MS analysis; type: ADME, organism-based; conditions: in vivo; how it was run: as §2
[21] = Drug uptake in Sprague-Dawley rat liver at 6 mg/kg, po administered via gavage after 24 hrs by LC/MS/MS analysis; type: ADME, organism-based; conditions: read-out: Drug uptake; how it was run: as §1
[22] = Ratio of drug uptake in Sprague-Dawley rat liver to plasma at 6 mg/kg, po administered via gavage after 24 hrs by LC/MS/MS analysis; type: ADME, organism-based; how it was run: as §3
[23] = Oral bioavailability in Sprague-Dawley rat at 6 mg/kg by LC/MS/MS analysis; type: ADME, organism-based; conditions: in vivo; how it was run: as §2
Hepatitis C virus [24] = test: Ratio of EC50 for HCV genotype 1b infected in human HuH7 cells in presence of 40% human serum to EC50 for HCV genotype-1b infected in human HuH7 cells; type: functional, Hepacivirus hominis
Hepatitis C virus [25] = test: Ratio of EC50 for HCV genotype 1a infected in human HuH7 cells in presence of 40% human serum to EC50 for HCV genotype 1a infected in human HuH7 cells; type: functional, Hepacivirus hominis, subtype 1a
[26] = Metabolic stability in human liver microsomes assessed as parent compound remaining after 10 mins; type: ADME, microsome; conditions: read-out: Stability
[27] = Metabolic stability in rat liver microsomes assessed as parent compound remaining after 10 mins; type: ADME, microsome; conditions: read-out: Stability
[28] = Drug uptake in Sprague-Dawley rat plasma at 6 mg/kg, po via gavage after 6 hrs by LC-MS/MS analysis; type: ADME, organism-based; how it was run: as §1
[29] = Clearance in Sprague-Dawley rat at 6 mg/kg, po via gavage by LC-MS/MS analysis; type: ADME, organism-based; conditions: in vivo

Sequence of Cytochrome P450 3A4 (P08684 whole entry): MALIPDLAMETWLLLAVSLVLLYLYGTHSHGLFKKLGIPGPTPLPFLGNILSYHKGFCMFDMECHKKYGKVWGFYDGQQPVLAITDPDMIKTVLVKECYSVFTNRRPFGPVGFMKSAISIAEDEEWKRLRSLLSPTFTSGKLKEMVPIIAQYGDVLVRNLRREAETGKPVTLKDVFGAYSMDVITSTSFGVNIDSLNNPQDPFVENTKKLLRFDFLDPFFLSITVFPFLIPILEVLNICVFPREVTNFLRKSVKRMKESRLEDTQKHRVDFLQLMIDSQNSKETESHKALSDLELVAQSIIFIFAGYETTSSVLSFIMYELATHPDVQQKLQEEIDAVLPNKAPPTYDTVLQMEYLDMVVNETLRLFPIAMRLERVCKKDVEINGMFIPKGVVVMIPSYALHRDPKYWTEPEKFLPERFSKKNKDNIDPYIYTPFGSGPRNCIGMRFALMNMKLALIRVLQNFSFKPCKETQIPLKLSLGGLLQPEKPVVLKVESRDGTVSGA
Sequence of Voltage-gated inwardly rectifying potassium channel KCNH2 (Q12809 whole entry): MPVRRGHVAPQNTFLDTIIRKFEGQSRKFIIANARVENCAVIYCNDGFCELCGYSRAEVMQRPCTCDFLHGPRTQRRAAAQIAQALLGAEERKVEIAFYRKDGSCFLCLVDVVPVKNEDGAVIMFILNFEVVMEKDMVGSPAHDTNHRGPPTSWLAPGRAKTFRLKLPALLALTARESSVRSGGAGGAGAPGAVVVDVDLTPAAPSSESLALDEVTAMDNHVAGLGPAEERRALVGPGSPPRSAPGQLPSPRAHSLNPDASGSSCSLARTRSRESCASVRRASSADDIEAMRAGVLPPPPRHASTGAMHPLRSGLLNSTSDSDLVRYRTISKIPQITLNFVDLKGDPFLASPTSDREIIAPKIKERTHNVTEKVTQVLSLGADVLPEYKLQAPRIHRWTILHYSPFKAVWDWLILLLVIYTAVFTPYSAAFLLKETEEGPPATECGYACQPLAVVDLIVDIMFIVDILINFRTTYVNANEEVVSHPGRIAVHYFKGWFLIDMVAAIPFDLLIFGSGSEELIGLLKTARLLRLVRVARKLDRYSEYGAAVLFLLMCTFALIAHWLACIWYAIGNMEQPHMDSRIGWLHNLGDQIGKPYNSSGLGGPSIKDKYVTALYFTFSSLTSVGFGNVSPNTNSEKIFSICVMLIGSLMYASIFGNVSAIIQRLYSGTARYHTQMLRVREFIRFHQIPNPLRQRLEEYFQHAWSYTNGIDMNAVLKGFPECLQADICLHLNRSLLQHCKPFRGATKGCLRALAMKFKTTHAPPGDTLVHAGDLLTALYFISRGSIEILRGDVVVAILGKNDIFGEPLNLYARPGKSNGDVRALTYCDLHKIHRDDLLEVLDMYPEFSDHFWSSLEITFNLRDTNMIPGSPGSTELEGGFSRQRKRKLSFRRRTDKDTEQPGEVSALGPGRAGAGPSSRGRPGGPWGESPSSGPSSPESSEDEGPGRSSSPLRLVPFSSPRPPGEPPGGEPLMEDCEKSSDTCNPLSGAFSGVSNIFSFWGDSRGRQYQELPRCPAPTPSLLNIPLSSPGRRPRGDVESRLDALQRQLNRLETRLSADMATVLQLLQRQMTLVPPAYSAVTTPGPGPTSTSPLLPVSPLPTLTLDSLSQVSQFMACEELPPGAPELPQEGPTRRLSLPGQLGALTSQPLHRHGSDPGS
Sequence of hERG (Q12809 whole entry): as above

Row | Compound | EC50 (Hepatitis C virus [2]) | EC50 [5] | EC50 (Hepatitis C virus [6]) | half-life [7] | half-life [8] | Papp [9] | concentration at 6 h [10] | IC50 (Cytochrome P450 2C8) | IC50 (Cytochrome P450 3A4) | half-life [11] | half-life [12] | EC50 [14] | logD [15] | further results
1 | CNC(=O)c1cccc(-c2ccc3oc(-c4ccc(F)cc4)c(C(=O)NC)c3c2)c1 | 590 nM | – | – | – | – | – | – | – | – | – | – | – | – | IC50 [1]: 2200 nM; Ratio IC50/EC50 [3]: 2
2 | CNC(=O)c1c(-c2ccc(F)cc2)oc2ccc(-c3cc(C(=O)NC4(c5ncccn5)CC4)ccc3C)cc12 | 1 nM | 51 nM | 2.3 nM | > 2 h | 1.43 h | 76.9 ×10⁻⁶ cm/s | 8.7 µM | 3900 nM | 11400 nM | 0.767 h | 0.85 h | > 50000 nM | 4.76 | CC50 at 72 h [4]: 20000 nM; IC50 [13]: 4800 nM; inhibition at 10 µM (hERG): 96%; t1/2 (Rattus norvegicus [16]): 5.3 h; Vdss (Rattus norvegicus [17]): 6.1 L/kg; Cmax [18]: 6.7 µM; Tmax [19]: 4.7 h; AUC [20]: 48.7 µM·h; concentration at 24 h [21]: 0.614 µM; Kp at 24 h [22]: 2.4; bioavailability [23]: > 100%; Ratio EC50 (Hepatitis C virus [24]): 4; Ratio EC50 (Hepatitis C virus [25]): 4
3 | CNC(=O)c1c(-c2ccc(F)cc2)oc2ccc(-c3cc(C(=O)NC4(c5ccccn5)CC4)ccc3C)cc12 | 1.9 nM | 55 nM | 2.8 nM | 1.8 h | 1.02 h | 99.9 ×10⁻⁶ cm/s | 15.7 µM | 1000 nM | 4100 nM | 0.233 h | 0.333 h | 1600 nM | 5.42 | remaining at 10 min [26]: 89%; remaining at 10 min [27]: 82%; concentration at 6 h [28]: 1.64 µM; CL/F [29]: 14 mL/min/kg

— ChEMBL document CHEMBL4014311, “Discovery of a Hepatitis C Virus NS5B Replicase Palm Site Allosteric Inhibitor (BMS-929075) Advanced to Phase 1 Clinical Studies” (J Med Chem, 2017)
